# From PubChem BioAssay
# The source made the active and inactive calls.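 How the source made its calls, unless noted: active means NADPH fluorescence slope more negative than the mean of all samples by about 3 SD, 99.7% confidence; inactive means the rest.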
# Legend:
# [1] = inhibitors of TNFa-induced NFkB p65 translocation, primary screen, imaging, HUVEC, MLSMR starter and 10KST1 sets (AID 438;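 active means inhibition above 20% together with a positive visual image hit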;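 further: compound added about 3h40 before a 20 min TNFalpha stimulation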;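 on inhibition: signal is the nuclear over cytoplasmic p65 intensity ratio per well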); settings: HUVEC TNFa-induced p65 nuclear translocation; cell count: measured here: nuclei count (cytotoxicity indicator), at 2.08 µM; inhibition: at 2 µM, stronger effect = higher value, 0% TNFa-plus-vehicle, 100% no-TNFa wells
# [2] = inhibitors of mutant huntingtin aggregation, primary screen, imaging, exon1htt(103Q)mCFP cells, high-content imaging (AID 483;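 active means visual image review flags a hit and inhibition of aggregation exceeds 20%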;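 further: compound exposure lasted 3 days before fixation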;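 on nuclei count: percent of the per-plate median nuclei count of sample wells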); settings: exon1htt(103Q)mCFP cell line, aggregate imaging, at 2 µM; inhibition of aggregation: stronger effect = higher value; nuclei count: measured here: cell count, toxicity
# [3] = inhibitors of E-selectin induction by TNFa, primary screen, imaging, HUVEC, immunofluorescence, MLSMR starter and 10KST1 sets (AID 487;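 active means visually confirmed hit in the image check and inhibition above 20%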;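 on inhibition: signal is fraction of cell area covered by stained E-selectin grains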;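 on nuclei count: 100% = median nuclei count of all wells on the same plate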); settings: HUVEC TNFalpha-induced E-selectin immunofluorescence imaging, at 2 µM; inhibition: stronger effect = higher value; nuclei count: measured here: cell number, toxicity
# [4] = target: Voltage-gated potassium channel subunit beta-2 (Rattus norvegicus) (UniProt P62483); assay: KvBeta enzyme negative modulators, primary screen, biochemical, NADPH fluorescence (AID 622;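 active means fluorescence slope higher than the sample average by over 3 SD, cut at about -0.22 in these data, passing the limit was not always enough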;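 further: slope of raw intensity against log time taken from 70 to 1610 s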); settings: recombinant KvBeta, 4-cyanobenzaldehyde reduction, at 10 µM, stronger effect = higher value
# [5] = target: Voltage-gated potassium channel subunit beta-2 (Rattus norvegicus) (UniProt P62483); assay: KvBeta positive modulators, primary screen, biochemical, NADPH fluorescence (AID 623); settings: Recombinant KvBeta, NADPH fluorescence decrease slope, 10 min; at 10 µM; stronger effect = lower value;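 further: fluorescence intensity change per second fitted from 20 to 320 s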
# [6] = target: Muscarinic acetylcholine receptor M4 (Homo sapiens) (UniProt P08173); assay: compounds altering M4/GIRK thallium flux, either direction, primary screen, M4 allosteric agonist project, cell-based, HEK293 M4/GIRK, BTC-AM (AID 625;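 active means fluorescence slope after compound addition differing from the mean of all tested samples at 99.7% confidence, mostly higher but some lower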;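 further: thallium influx through GIRK channels coupled to M4 in HEK293 cells with BTC-AM dye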); settings: at 10 µM, actives lie on both sides
# Procedure, shortened: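 Material – HEK293 cells with M4 receptor and GIRK channels · Buffer or medium – pH 7.3 thallium assay buffer · Doses – one dose, 10 µM final · Timing – cells overnight at 37 °C, BTC-AM loading 1 h, reads 2 min total · Measured by – kinetic fluorescence with BTC-AM dye · Controls – carbachol and DMSO controls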
# [7] = inhibitors of Sendai virus-induced IRF3 signaling, primary screen, TLR/RLR signaling modifier project, cell-based, Sendai virus stimulus, luciferase, 10K MLSCN set (AID 602276;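 active means inhibition at or above 50% at 10 µM; inactive means inhibition below 50%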;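 further: firefly luciferase from ISG56 promoter only with Renilla not read in this screen; 0% = Sendai virus plus DMSO and 100% = medium plus DMSO without virus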); settings: HEK293 RL24 IRF3 luciferase reporter, at 10 µM, stronger effect = higher value
# [8] = inhibitors of poly I:C-induced TLR3 signaling, primary screen, cell-based, poly I:C stimulus, luciferase, 10K MLSCN set (AID 602277;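 active means inhibition of the reporter signal at or above 50%; inactive means inhibition below 50%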); settings: HEK293-TLR3 RL24 IRF3 luciferase reporter, at 10 µM, stronger effect = higher value
# Muscarinic acetylcholine receptor M4 (Homo sapiens), sequence (P08173 whole entry, looked up): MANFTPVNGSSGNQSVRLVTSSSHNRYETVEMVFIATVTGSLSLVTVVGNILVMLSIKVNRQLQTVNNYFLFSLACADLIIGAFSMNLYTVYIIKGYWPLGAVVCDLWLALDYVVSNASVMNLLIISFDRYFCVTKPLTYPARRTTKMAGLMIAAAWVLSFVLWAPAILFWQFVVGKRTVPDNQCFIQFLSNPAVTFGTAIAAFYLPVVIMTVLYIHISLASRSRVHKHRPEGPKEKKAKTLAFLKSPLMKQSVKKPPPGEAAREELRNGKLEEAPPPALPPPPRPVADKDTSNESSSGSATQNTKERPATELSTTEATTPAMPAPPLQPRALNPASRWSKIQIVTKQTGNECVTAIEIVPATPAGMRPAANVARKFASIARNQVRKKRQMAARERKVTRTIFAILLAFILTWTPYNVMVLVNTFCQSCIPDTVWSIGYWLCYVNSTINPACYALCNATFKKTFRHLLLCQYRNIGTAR
# Voltage-gated potassium channel subunit beta-2 (Rattus norvegicus), sequence (P62483 whole entry, looked up): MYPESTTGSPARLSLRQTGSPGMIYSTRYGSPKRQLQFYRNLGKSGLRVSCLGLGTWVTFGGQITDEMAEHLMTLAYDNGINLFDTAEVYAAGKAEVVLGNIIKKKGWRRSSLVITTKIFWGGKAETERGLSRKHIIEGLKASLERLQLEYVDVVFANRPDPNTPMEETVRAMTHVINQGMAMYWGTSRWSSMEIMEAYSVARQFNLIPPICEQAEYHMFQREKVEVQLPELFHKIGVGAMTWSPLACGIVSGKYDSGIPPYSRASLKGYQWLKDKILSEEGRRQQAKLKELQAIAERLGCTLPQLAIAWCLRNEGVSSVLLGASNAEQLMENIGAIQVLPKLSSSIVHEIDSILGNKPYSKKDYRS
SMILES,cell count [1],inhibition [1],inhibition of aggregation [2],nuclei count [2],inhibition [3],nuclei count [3],fluorescence slope [4],NADPH fluorescence slope [5],fluorescence slope [6],inhibition [7],inhibition [8]
COc1cc(NC(=O)c2cc(-n3cnnc3)ccc2Cl)cc(OC)c1,224,-8.1% (inactive),-12.2% (inactive),97.9%,-46.1% (inactive),95.5%,-0.479 (inactive),-8.2e-05 (inactive),0.00479 (inactive),15.2% (inactive),17.9% (inactive)
CCC1CCCCN1S(=O)(=O)c1ccc(C(=O)Nc2nnc(-c3cccs3)o2)cc1 (stereo not drawn),404,5.3% (inactive),8.5% (inactive),97%,-211% (inactive),111%,-0.486 (inactive),-0.000271 (inactive),0.0055 (inactive),10.8% (inactive),16.6% (inactive)
COc1ccccc1N1CCN(C(=O)CSc2nc(-c3ccccc3)cc(=O)[nH]2)CC1,284,-10.5% (inactive),-9.2% (inactive),114%,-30.1% (inactive),124%,-0.509 (inactive),9.3e-06 (inactive),0.00621 (inactive),-1.48% (inactive),6.29% (inactive)
N#CC1=C(N)N(c2ccccc2)C2=C(C(=O)CCC2)C1c1cccs1 (stereo not drawn),610,0% (inactive),3.8% (inactive),108%,-53.5% (inactive),98.1%,-0.362 (inactive),-4.2e-05 (inactive),0.00595 (inactive),-12.6% (inactive),-9.24% (inactive)
COc1cccc(-c2cc(C(=O)N3CCCc4ccccc43)no2)c1,406,-23% (inactive),-4.7% (inactive),102%,-13.2% (inactive),94.5%,-0.217 (inactive),-1.8e-05 (inactive),0.00726 (inactive),0.639% (inactive),-88.4% (inactive)
COc1ccccc1C1c2c(oc3ccc(Cl)cc3c2=O)C(=O)N1c1cc(C)on1 (stereo not drawn),345,-5% (inactive),2.2% (inactive),103%,-13.8% (inactive),112%,-0.555 (inactive),2.1e-05 (inactive),0.0044 (inactive),24.8% (inactive),16.8% (inactive)
O=C(CCn1nc(-c2ccccc2)ccc1=O)N1CCCC1,349,2.1% (inactive),-17% (inactive),95.9%,-8.9% (inactive),106%,-0.577 (inactive),-2e-05 (inactive),0.00645 (inactive),6.69% (inactive),2.22% (inactive)
CCN1CCN(Cc2c(C)[nH]c3ccc(OC)cc3c2=O)CC1,405,18.7% (inactive),-19.4% (inactive),99.3%,-241% (inactive),113%,-0.57 (inactive),-9e-05 (inactive),0.00708 (inactive),19.5% (inactive),26.6% (inactive)
CCOC(=O)Nc1c(C(=O)OC)[nH]c2cccc(OC)c12,526,-0.5% (inactive),-15.7% (inactive),109%,-32.4% (inactive),126%,-0.478 (inactive),3e-05 (inactive),0.00517 (inactive),-7.18% (inactive),-3.25% (inactive)
COc1ccc(-c2n[nH]c(C)c2-c2ccc(Cl)cc2)c(O)c1OC,403,-9.6% (inactive),-24.2% (inactive),104%,-45.3% (inactive),133%,-0.529 (inactive),-0.00026 (inactive),0.00338 (inactive),20.1% (inactive),24.5% (inactive)
CCCCc1ccc(NC(=O)COCC)cc1,366,-2.7% (inactive),-8.1% (inactive),110%,-34.5% (inactive),98.4%,-0.585 (inactive),1.7e-05 (inactive),0.00366 (inactive),-24.8% (inactive),-77.1% (inactive)
Cc1nc2cccc(C(=O)NC3CCCCC3)c2o1,369,6.8% (inactive),-19.6% (inactive),53.7%,-67.3% (inactive),102%,-0.416 (inactive),-1.2e-05 (inactive),0.00546 (inactive),10.4% (inactive),13.1% (inactive)
Cc1cc(NC(=O)CSc2nnc(C3CC3)n2C)no1,296,1.1% (inactive),15.4% (inactive),96.8%,-26.7% (inactive),93.5%,-0.55 (inactive),-7.5e-05 (inactive),0.00523 (inactive),8.69% (inactive),16.1% (inactive)
CC(=O)Nc1ccc(Oc2cc(C#N)c(C#N)cc2N2CCCCCC2)cc1,305,-7.7% (inactive),-9.6% (inactive),91.5%,-62.5% (inactive),127%,-0.377 (inactive),2.3e-05 (inactive),0.00486 (inactive),13.8% (inactive),21.8% (inactive)
CC1CC(C)CN(CCCNC(=O)COc2cc(=O)n(C)c3ccccc23)C1 (stereo not drawn),347,3.3% (inactive),-17.3% (inactive),99%,-10.4% (inactive),122%,-0.408 (inactive),-7e-05 (inactive),0.00505 (inactive),11.3% (inactive),36.3% (inactive)
CC(C)c1ccc(S(=O)(=O)N2CCN(C(=O)c3cccc(F)c3)CC2)cc1,363,4.2% (inactive),17% (inactive),100%,-70.8% (inactive),118%,-0.525 (inactive),0.000166 (inactive),0.00667 (inactive),14.9% (inactive),17% (inactive)
CCOC(=O)c1sc(C)c2c(=O)n(CC)nnc12,304,0.8% (inactive),-14.4% (inactive),102%,-56% (inactive),109%,-0.523 (inactive),-2.3e-06 (inactive),0.00361 (inactive),6.72% (inactive),4.72% (inactive)
CC(=O)N1CCc2cc(S(=O)(=O)NC(CC(C)C)C(=O)N3CCn4c3nc3ccccc34)ccc21 (stereo not drawn),292,3.6% (inactive),8.8% (inactive),104%,22.8% (inactive),63%,-0.329 (inactive),5e-05 (inactive),0.0063 (inactive),10.1% (inactive),9.41% (inactive)
Cc1cc(NC(=O)c2ccc3nc(-c4ccccc4)c(-c4ccccc4)nc3c2)no1,536,-0.9% (inactive),-14.8% (inactive),102%,-66.9% (inactive),106%,-0.463 (inactive),-2.8e-05 (inactive),0.00551 (inactive),-16% (inactive),-16.7% (inactive)
CCOc1cccc(OCCOCCN2CCCC2)c1,802,0.5% (inactive),2.1% (inactive),79.5%,-29.7% (inactive),103%,-0.229 (inactive),-1.9e-05 (inactive),0.00581 (inactive),14.6% (inactive),13.2% (inactive)
Cc1cc(C)c(NC(=O)C2CCCN2CCO)c(C)c1 (stereo not drawn),553,-0.3% (inactive),-3.4% (inactive),92.5%,-4.2% (inactive),84.4%,-0.514 (inactive),-6.1e-05 (inactive),0.00468 (inactive),-8.07% (inactive),-8.13% (inactive)
Cn1c(=O)c2c(ncn2CC(O)CNc2ccc(Cl)cc2)n(C)c1=O (stereo not drawn),629,-6.3% (inactive),-15.7% (inactive),100%,-104% (inactive),110%,-0.447 (inactive),3.3e-05 (inactive),0.00475 (inactive),3.66% (inactive),2.85% (inactive)
CCOC(=O)COc1ccc(S(=O)(=O)Nc2ccc3c(c2)OCO3)cc1,408,9.5% (inactive),3.4% (inactive),98.2%,-137% (inactive),115%,-0.588 (inactive),-0.000101 (inactive),0.00399 (inactive),12.4% (inactive),19.9% (inactive)
COc1ccc(Cn2c(=O)[nH]c3cc(C(=O)NCCCN4CCCC4)ccc3c2=O)cc1,474,-5.2% (inactive),30.8% (inactive),88.2%,30.4% (inactive),139%,-0.26 (inactive),-1.4e-05 (inactive),0.00648 (inactive),11% (inactive),-6.33% (inactive)
COc1ccc(-c2cc(C(=O)NCCc3ccccc3)no2)cc1OC,364,-23% (inactive),-2.1% (inactive),98.3%,-58.5% (inactive),105%,-0.298 (inactive),-2.2e-05 (inactive),0.00599 (inactive),7.88% (inactive),-6.93% (inactive)
CCOc1cc(C(=O)N2CCN(c3ccccc3)CC2)cc(OCC)c1OCC,284,14.5% (inactive),39.7% (active),88.2%,11.1% (inactive),90.3%,-0.559 (inactive),-2.8e-05 (inactive),0.00369 (inactive),12.4% (inactive),15.3% (inactive)
COC(=O)c1ccc(CN(c2ccccc2OC)S(=O)(=O)c2cccs2)o1,666,8.1% (inactive),-4.4% (inactive),113%,44.1% (inactive),98.6%,-0.534 (inactive),-5.7e-05 (inactive),0.00695 (inactive),3.68% (inactive),7.96% (inactive)
CC(C)(C)NC(=O)Nc1ccccc1C(N)=O,657,1.6% (inactive),-14.8% (inactive),108%,-34.5% (inactive),107%,-0.539 (inactive),-8e-06 (inactive),0.0058 (inactive),3.23% (inactive),-20.8% (inactive)
